Results taken from ChEMBL document CHEMBL4118262, “Synthesis and biological evaluation of novel N-substituted nipecotic acid derivatives with an alkyne spacer as GABA uptake inhibitors” (Bioorg Med Chem, 2018).

Legend:
[1] = target: Sodium- and chloride-dependent GABA transporter 1 (Mus musculus) (UniProt P31648); assay: Inhibition of [2H10]NO 711 binding to mouse GAT1 expressed in HEK293 cell membranes assessed as remaining NO711 binding at 100 uM after 40 mins by LC-ESI-MS-MS analysis relative to control
[2] = system: betaine/GABA transporter BGT1 (mGAT2, Slc6a12) (Mus musculus); assay: Inhibition of mouse GAT2 expressed in HEK293 cells assessed as decrease in [3H]GABA uptake at 100 uM preincubated for 25 mins followed by [3H]GABA addition measured after 10 mins by liquid scintillation counting analysis relative to control; design: scale not given: the % may be the effect or the level left
[3] = system: GABA transporter mGAT3 (Slc6a13) (Mus musculus); assay: Inhibition of mouse GAT3 expressed in HEK293 cells assessed as decrease in [3H]GABA uptake at 100 uM preincubated for 25 mins followed by [3H]GABA addition measured after 4 mins by liquid scintillation counting analysis relative to control; design: scale not given: the % may be the effect or the level left
[4] = target: Sodium- and chloride-dependent GABA transporter 1 (Mus musculus) (UniProt P31648); assay: Inhibition of mouse GAT1 expressed in HEK293 cells assessed as decrease in [3H]GABA uptake at 100 uM preincubated for 25 mins followed by [3H]GABA addition measured after 4 mins by liquid scintillation counting analysis relative to control; assay type: cell-based; design: scale not given: the % may be the effect or the level left
How it was run: (§1)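 [³H]GABA uptake assay in HEK cells expressing the mGAT subtype named in the line, run in triplicate. Potencies are given as pIC₅₀ ± SEM. No SEM is given where only one triplicate measurement was made. Where 100 µM test compound left uptake at or above 50% (pIC₅₀ ≤ 4.00), the percent remaining [³H]GABA uptake at 100 µM is reported instead.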

[5] = target: T1, GABA transporter 4 (Mus musculus) (UniProt P31650); assay: Inhibition of mouse GAT4 expressed in HEK293 cells assessed as decrease in [3H]GABA uptake at 100 uM preincubated for 25 mins followed by [3H]GABA addition measured after 4 mins by liquid scintillation counting analysis relative to control; assay type: cell-based; design: scale not given: the % may be the effect or the level left; how it was run: as §1
T1 sequence (whole entry): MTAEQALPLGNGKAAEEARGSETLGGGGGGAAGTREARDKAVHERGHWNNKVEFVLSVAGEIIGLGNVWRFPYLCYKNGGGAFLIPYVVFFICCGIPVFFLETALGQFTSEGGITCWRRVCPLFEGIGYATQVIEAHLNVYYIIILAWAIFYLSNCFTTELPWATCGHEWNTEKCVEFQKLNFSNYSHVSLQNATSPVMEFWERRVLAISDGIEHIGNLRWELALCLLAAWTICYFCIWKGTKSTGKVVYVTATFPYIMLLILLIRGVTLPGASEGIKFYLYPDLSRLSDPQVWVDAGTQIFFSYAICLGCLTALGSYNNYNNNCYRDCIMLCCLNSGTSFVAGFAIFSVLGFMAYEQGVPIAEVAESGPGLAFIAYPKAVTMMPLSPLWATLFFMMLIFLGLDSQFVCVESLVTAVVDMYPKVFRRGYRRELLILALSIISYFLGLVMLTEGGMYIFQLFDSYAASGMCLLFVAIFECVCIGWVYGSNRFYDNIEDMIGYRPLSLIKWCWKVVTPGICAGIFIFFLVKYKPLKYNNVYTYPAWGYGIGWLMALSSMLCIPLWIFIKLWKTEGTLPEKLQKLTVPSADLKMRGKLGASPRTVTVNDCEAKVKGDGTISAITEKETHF

[6] = target: T2, Sodium- and chloride-dependent GABA transporter 1 (Mus musculus, UniProt P31648); assay: Inhibition of [2H10]NO 711 binding to mouse GAT1 expressed in HEK293 cell membranes after 40 mins by LC-ESI-MS-MS analysis
How it was run: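 MS Binding Assay on mGAT1 expressed in HEK cells, with NO711 as marker. Run in triplicate. Results are reported as pKi ± SEM. Where only one triplicate measurement was made, no SEM is given.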

[7] = target: T3, GABA transporter 4 (Mus musculus, UniProt P31650); assay: Inhibition of mouse GAT4 expressed in HEK293 cells assessed as decrease in [3H]GABA uptake preincubated for 25 mins followed by [3H]GABA addition measured after 4 mins by liquid scintillation counting analysis; assay type: cell-based; how it was run: as §1
T3 sequence (P31650 whole entry): T1 sequence (whole entry)

[8] = target: T2, Sodium- and chloride-dependent GABA transporter 1; assay: Inhibition of mouse GAT1 expressed in HEK293 cells assessed as decrease in [3H]GABA uptake preincubated for 25 mins followed by [3H]GABA addition measured after 4 mins by liquid scintillation counting analysis; assay type: cell-based; how it was run: as §1

Row | Activity [1] [%] | Activity [2] [%] | Activity [3] [%] | Activity [4] [%] | Activity [5] [%] | Ki [6] [µM] | IC50 [7] [µM] | IC50 [8] [µM] | SMILES
1 | 70 | 87 | 80 | 62 | 54 | – | – | – | C=C=C(CN1CCCC(C(=O)O)C1)C(c1ccccc1)(c1ccccc1)c1ccccc1 (racemic)
2 | – | 67 | – | – | – | 2.14 | 41.7 | 8.32 | COc1ccc(C(C#CCN2CCCC(C(=O)O)C2)(Cc2ccccc2)c2ccc(OC)cc2)cc1 (racemic)
3 | 57 | 77 | – | 69 | – | – | 49 | – | C=C=C(CN1CCCC(C(=O)O)C1)C(c1ccc(OC)cc1)(c1ccc(OC)cc1)c1ccc(OC)cc1 (racemic)
4 | – | 70 | – | – | – | 5.25 | 34.7 | 25.1 | COc1ccc(C(C#CCN2CCCC(C(=O)O)C2)(c2ccc(OC)cc2)c2ccsc2)cc1 (racemic)
5 | – | – | – | – | – | 37.2 | 17.4 | 52.5 | COc1ccc(C(CC#CCN2CCCC(C(=O)O)C2)(c2ccc(OC)cc2)c2ccc(OC)cc2)cc1 (racemic)
6 | – | 53 | – | – | – | 1.91 | 36.3 | 13.2 | COc1ccc(CC(C#CCN2CCCC(C(=O)O)C2)(c2ccc(OC)cc2)c2ccc(OC)cc2)cc1 (racemic)
7 | – | – | – | – | – | 4.37 | 29.5 | 14.5 | COc1ccc(C(C#CCN2CCCC(C(=O)O)C2)(c2ccc(OC)cc2)c2ccc(OC)cc2)cc1 (racemic)
8 | – | – | – | – | – | 4.9 | 51.3 | 22.9 | COc1ccc(C(C#CCN2CCCC(C(=O)O)C2)(c2ccc(OC)cc2)c2ccc3c(c2)OCO3)cc1 (racemic)
9 | – | 66 | 61 | – | 64 | 0.0912 | – | 0.427 | O=C(O)C1CCCN(CCC#CC(c2ccccc2)(c2ccccc2)c2ccccc2)C1 (racemic)
10 | – | 66 | 50 | – | – | 14.5 | 70.8 | 35.5 | O=C(O)C1CCCN(CC#CCC(c2ccccc2)(c2ccccc2)c2ccccc2)C1 (racemic)
11 | – | 80 | – | – | – | 1.1 | 23.4 | 3.72 | COc1ccc(C(C#CCN2CCCC(C(=O)O)C2)c2ccc(OC)cc2)cc1 (racemic)
12 | – | – | – | – | – | 2.75 | 25.7 | 15.8 | COc1ccc(C(C#CCCN2CCCC(C(=O)O)C2)(c2ccc(OC)cc2)c2ccc(OC)cc2)cc1 (racemic)
13 | – | – | – | – | – | 1.91 | 12 | 11 | COc1ccc(C(C#CCN2CCCC(C(=O)O)C2)(c2ccc(OC)cc2)c2ccc3sccc3c2)cc1 (racemic)
14 | 83 | 106 | 103 | 80 | 91 | – | – | – | COc1ccc(C(C#CCN2CCCC(C(=O)O)C2)(c2ccc(OC)cc2)c2nccn2C)cc1 (racemic)
15 | 59 | 72 | 74 | 66 | 69 | – | – | – | COc1ccc(C(O)(C#CCN2CCCC(C(=O)O)C2)c2ccc(OC)cc2)cc1 (racemic)
16 | – | – | – | – | – | 38 | 8.51 | 67.6 | COc1ccc(C(OCCN2CCCC(C(=O)O)C2)(c2ccc(OC)cc2C)c2ccc(OC)cc2C)cc1 (configuration not stated)
17 | – | 84 | 82 | 68 | 79 | 77.6 | – | – | COc1ccc(C(C#CCN2CCCC(C(=O)O)C2)(c2ccc(OC)cc2)c2nccs2)cc1 (racemic)
18 | 59 | – | – | – | – | – | 1.66 | 64.6 | COc1ccc(C(OCCN2CCC[C@H](C(=O)O)C2)(c2ccc(OC)cc2)c2ccc(OC)cc2C)cc1

Row | SMILES | Activity [1] [%] | Activity [2] [%] | Activity [3] [%] | Activity [4] [%] | Activity [5] [%] | Ki [6] [µM] | IC50 [7] [µM] | IC50 [8] [µM]
19 | COc1ccc(C(/C=C/CN2CCCC(C(=O)O)C2)(c2ccc(OC)cc2)c2ccc(OC)cc2)cc1 (configuration not stated) | – | – | – | – | – | 14.8 | – | –
